Source: PMC7340344 (Journal of medicinal chemistry, 2020)
Counter-ions that a name gives are not always drawn.

How the values were obtained:
PCAF = PCAF (Homo sapiens, UniProt Q92831); experiment: Inhibition of PCAF; type: biochemical
Myst3 = Myst3 (Homo sapiens, UniProt Q92794); experiment: Inhibition of Myst3; type: biochemical
LSD1 = LSD1 (Homo sapiens, UniProt O60341); experiment: Inhibition of LSD1; type: biochemical
p300 HAT = target: T1, p300 HAT (Homo sapiens, UniProt Q09472); experiment: Steady-state enzyme kinetics, mode of inhibition; type: biochemical
T1 sequence (Q09472 1195-1673): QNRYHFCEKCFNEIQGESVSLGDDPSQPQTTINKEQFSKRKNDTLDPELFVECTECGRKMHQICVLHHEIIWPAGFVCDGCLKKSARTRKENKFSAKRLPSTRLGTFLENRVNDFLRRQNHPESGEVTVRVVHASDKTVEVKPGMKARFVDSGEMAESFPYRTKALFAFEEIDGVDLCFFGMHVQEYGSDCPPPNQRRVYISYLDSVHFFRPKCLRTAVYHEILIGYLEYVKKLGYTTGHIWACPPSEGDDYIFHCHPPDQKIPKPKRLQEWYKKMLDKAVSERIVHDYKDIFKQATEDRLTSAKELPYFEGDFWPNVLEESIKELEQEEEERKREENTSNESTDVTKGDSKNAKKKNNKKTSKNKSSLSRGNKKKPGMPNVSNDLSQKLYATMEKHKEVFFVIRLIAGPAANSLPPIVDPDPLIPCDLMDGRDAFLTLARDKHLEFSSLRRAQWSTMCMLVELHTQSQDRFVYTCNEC
Method in brief: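 Radiometric filter-binding assay with recombinant human GST-p300 HAT domain (residues 1195-1673) expressed in E. coli, at 10 nM. Enzyme was preincubated with test compound for 10 min at 25 °C in 50 mM phosphate, pH 7.0, with 0.01% Brij-35. Histone H3 (1-21) peptide and 3H-Ac-CoA/Ac-CoA started the reaction, with Ac-CoA or peptide concentration varied. After 30 min at 25 °C, formic acid stopped it; peptide was captured on P81 paper, washed with NaHCO3 and scintillation-counted.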

Kasumi-1 leukemia cells = experiment: Western blot of cellular histone acetylation; type: cell-based; settings: Kasumi-1 cells, 12h, 5 and 10 μM
Method in brief: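 Kasumi-1 cells (10^6/well) were exposed to test compound at 0, 5 and 10 μM for 12 h. Total histones were extracted by kit, and 2 μg per lane were separated by SDS-PAGE and transferred to PVDF. Blots were probed with antibodies to H3K9Ac, H3K18Ac, H3K27Ac and total H3, then with an anti-rabbit IgG secondary.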

MCF-7 = experiment: Cell growth inhibition, MCF-7; type: cell-based; settings: Homo sapiens, MCF7, read-out: Antiproliferative activity EC50 (μM), MCF-7
[1] = system: ER+ breast cancer MCF-7 cells; experiment: RNA sequencing and gene set enrichment analysis; type: cell-based, human; settings: MCF-7, 6 μM, 48 hours, with estradiol 10 nM; p < 0.001
Method in brief: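 MCF-7 cells were starved for 7 days in phenol red-free DMEM with 10% charcoal-treated FBS. They were then given test compound (6 μM) or DMSO, with or without estradiol (10 nM), for 48 h. Total RNA was sequenced as stranded, rRNA-depleted libraries (HiSeq 2500, paired-end) and mapped to hg38. FPKM values were quantile-normalized and analysed by GSEA against MSigDB and the siRNA p300-knockdown signature (GSE31873, C4–2B cells).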

p300 HAT and histone H4 = target: T2, p300 HAT and histone H4 (Homo sapiens, UniProt Q09472); experiment: Alpha assay, binding between p300 HAT and histone H4 peptide
T2 sequence (Q09472 1287-1663 limits assumed): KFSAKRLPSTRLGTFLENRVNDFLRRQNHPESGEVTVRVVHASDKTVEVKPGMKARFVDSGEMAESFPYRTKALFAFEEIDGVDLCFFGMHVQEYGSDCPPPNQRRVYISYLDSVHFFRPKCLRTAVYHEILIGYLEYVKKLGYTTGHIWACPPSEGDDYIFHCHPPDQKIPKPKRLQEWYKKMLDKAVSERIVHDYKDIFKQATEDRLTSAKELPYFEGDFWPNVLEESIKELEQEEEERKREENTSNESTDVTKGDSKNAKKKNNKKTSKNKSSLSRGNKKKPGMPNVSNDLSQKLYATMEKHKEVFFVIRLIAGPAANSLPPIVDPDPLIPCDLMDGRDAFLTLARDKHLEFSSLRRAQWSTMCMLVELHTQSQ

p300/CBP HAT = settings: cited from earlier work

Chain of PCAF (Q92831 whole entry): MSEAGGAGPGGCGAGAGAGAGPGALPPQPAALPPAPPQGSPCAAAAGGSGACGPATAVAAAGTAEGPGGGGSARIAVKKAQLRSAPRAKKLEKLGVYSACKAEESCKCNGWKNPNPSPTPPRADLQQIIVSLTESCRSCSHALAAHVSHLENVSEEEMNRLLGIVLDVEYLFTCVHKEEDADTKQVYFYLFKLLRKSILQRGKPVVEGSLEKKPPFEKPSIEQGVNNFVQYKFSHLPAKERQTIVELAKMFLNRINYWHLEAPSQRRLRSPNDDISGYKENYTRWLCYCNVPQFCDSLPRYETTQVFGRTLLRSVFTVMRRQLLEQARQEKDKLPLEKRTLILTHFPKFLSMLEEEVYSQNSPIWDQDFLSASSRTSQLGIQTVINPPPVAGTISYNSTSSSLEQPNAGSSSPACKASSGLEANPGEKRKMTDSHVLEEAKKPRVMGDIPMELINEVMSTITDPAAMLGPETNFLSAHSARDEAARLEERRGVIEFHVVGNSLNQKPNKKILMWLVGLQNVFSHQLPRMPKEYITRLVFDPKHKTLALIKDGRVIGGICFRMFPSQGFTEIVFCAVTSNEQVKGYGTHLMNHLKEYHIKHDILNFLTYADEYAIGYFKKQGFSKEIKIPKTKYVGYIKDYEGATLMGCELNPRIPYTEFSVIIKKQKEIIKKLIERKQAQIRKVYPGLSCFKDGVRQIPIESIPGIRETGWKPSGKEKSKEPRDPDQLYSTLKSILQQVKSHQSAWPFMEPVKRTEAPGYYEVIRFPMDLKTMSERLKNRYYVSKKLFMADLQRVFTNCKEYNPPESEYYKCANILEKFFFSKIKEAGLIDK
Chain of Myst3 (Q92794 whole entry): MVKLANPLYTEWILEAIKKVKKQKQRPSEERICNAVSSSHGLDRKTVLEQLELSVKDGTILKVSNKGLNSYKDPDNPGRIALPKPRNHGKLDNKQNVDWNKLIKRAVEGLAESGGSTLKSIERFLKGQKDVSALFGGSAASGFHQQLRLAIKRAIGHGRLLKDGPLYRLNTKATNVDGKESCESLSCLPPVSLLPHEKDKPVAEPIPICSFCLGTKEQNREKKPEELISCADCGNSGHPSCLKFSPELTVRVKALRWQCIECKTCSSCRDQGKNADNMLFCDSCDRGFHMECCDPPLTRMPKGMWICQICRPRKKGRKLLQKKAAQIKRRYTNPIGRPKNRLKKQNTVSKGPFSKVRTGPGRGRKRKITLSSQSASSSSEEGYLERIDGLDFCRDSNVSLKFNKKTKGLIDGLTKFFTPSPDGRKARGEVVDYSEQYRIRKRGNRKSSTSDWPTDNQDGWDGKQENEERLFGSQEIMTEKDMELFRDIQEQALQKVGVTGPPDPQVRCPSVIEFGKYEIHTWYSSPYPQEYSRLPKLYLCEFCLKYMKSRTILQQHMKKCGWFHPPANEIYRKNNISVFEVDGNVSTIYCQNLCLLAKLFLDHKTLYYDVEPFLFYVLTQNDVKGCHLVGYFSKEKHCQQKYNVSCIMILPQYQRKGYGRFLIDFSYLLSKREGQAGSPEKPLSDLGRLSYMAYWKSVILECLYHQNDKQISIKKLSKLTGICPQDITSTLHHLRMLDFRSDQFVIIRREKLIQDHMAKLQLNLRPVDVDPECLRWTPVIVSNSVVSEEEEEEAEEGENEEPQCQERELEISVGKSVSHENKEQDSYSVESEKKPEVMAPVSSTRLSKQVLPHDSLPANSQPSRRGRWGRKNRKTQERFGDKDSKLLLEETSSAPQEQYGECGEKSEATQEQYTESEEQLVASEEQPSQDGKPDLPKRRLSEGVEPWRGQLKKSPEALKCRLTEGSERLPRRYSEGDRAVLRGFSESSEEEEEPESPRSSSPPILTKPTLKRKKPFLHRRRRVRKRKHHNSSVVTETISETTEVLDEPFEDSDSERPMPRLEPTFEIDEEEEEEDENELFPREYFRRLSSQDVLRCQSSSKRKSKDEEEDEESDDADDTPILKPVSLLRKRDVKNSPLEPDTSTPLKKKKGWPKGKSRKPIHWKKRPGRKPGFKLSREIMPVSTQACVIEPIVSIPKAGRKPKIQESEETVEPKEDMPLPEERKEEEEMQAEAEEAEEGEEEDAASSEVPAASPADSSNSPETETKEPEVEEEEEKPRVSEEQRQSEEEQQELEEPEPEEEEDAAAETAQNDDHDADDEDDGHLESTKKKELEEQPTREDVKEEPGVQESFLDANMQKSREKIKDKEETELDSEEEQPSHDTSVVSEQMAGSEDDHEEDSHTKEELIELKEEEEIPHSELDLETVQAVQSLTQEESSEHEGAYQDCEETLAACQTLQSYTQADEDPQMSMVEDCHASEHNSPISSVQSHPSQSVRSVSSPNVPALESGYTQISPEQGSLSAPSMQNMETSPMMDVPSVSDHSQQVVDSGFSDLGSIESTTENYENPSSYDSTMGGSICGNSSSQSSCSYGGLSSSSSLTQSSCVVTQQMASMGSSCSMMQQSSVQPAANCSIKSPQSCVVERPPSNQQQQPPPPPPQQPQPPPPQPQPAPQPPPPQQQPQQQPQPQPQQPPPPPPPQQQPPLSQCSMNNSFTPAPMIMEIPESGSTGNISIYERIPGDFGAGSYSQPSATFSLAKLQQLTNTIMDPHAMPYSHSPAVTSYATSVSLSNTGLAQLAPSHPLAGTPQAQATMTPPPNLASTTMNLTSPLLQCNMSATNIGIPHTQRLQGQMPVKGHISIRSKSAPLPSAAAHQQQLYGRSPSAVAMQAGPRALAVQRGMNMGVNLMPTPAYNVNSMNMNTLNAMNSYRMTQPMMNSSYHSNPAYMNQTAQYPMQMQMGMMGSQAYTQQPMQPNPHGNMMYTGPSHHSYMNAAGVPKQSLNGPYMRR

CC(C)(C)c1ccc(-c2cc(CNCC3CCNCC3)sc2-c2ccc(C(C)(C)C)cc2)cc1 [Compound 12, 1-(4,5-bis(4-(tert-Butyl)phenyl)thiophen-2-yl)-N-(piperidin-4-ylmethyl)methanamine hydrochloride]
inhibition of PCAF activity at 50 μM (PCAF): did not significantly inhibit
inhibition of Myst3 activity at 50 μM (Myst3): did not significantly inhibit
inhibition of LSD1 activity at 50 μM (LSD1): did not significantly inhibit
mode of inhibition against the cofactor Ac-CoA (p300 HAT; Ac-CoA 0.5 - 8 μM (0.07-[…] Km)): non-competitive
mode of inhibition against the substrate histone (p300 HAT; histone peptide 2 - 100 μM): competitive
cellular acetylation of histone H3K9, H3K18 and H3K27 (Kasumi-1 leukemia cells): significantly inhibit
EC50 (MCF-7): ~3 µM
NES, gene set upregulated by estradiol [1]: −9.19
NES, genes suppressed by estradiol [1]: 7.41
normalized enrichment score (NES), genes suppressed by p300 knockdown (GSE31873) [1]: −3.32

CNC(=O)Nc1ccc2c(c1)CC[C@@]21OC(=O)N(CC(=O)N(Cc2ccc(F)cc2)[C@@H](C)C(F)(F)F)C1=O [Compound A-485, reference compound]
effect on binding between p300 HAT and histone H4 (in words) (p300 HAT and histone H4): did not affect the binding
mode of inhibition (p300/CBP HAT): competitive against the enzyme cofactor acetyl coenzyme A (Ac-CoA)
